Experimental data published in ChEMBL document CHEMBL1155356, “Design, synthesis, and structure-activity relationship of novel orally efficacious pyrazole/sulfonamide based dihydroquinoline gamma-secretase inhibitors” (Bioorg Med Chem Lett, 2009).
Values after ≈ are worked out from the molar mass of the structure shown.

Tests used:
[1] = (§1) Oxidative metabolic stability in human liver microsomes at 1 uM after 30 mins in presence of 1 mM NADPH; format: ADME, Microsome; settings: liver microsomes, read-out: Stability
Summary of the method: (§2)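 Oxidative stability: compound at 1 µM incubated 30 min at 37 °C in phosphate buffer with liver microsomes (0.5 mg/ml protein) plus 1 mM NADPH. Percent parent remaining reported. Human or mouse microsomes per line.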

[2] = Oxidative metabolic stability in mouse liver microsomes at 1 uM after 30 mins in presence of 1 mM NADPH; format: ADME, Microsome; settings: for remaining at 0.5 h, 1 µM: liver microsomes, read-out: Stability; for Stability: microsomes, 0.5 h, 1 µM; summary of the method: as §2
Gamma-secretase = experiment: Inhibition of Gamma-secretase in human IMR-32 cells after 2 hrs by ELISA assay; format: cell-based
Summary of the method: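 γ-Secretase came from IMR-32 cell membranes, and compound was first diluted in DMSO. Reaction at 37 °C was started with MBPC-125 Swedish substrate, run for 2 h, then stopped with SDS. Cleaved substrate was measured by Aβ40-specific ELISA. Values are means of three experiments.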

[3] = Apparent permeability from apical to basolateral side in MDCK2 cells at 5 uM after 120 mins; format: ADME, cell-based, Canis lupus familiaris, MDCK-II; settings: dog, MDCK
Summary of the method: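 Compound at 5 µM in mHBSS pH 7.4 applied to MDCK II cell monolayers for 120 min at 37 °C. Apical and basolateral chambers sampled and analysed by LC/MS/MS.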

[4] = Solubility in HBSS buffer at 20 mM at pH 7.4 after 1 hr; format: physicochemical
Summary of the method: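 20 mM DMSO stocks serially diluted in DMSO, then diluted 1:200 into HBSS pH 7.4. After 1 h incubation, plates read on a solubility scanner.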

[5] = Metabolic stability in mouse liver microsomes at 2 uM after 30 mins in presence of 1 mM UDPGA; format: ADME, Microsome; settings: read-out: Stability
Summary of the method: (§3)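 Glucuronidation stability: 2 µM compound incubated 30 min at 37 °C in phosphate buffer with liver microsomes (0.5 mg protein), 1 mM UDPGA, 100 mM MgCl2 and 25 µg/mL alamethicin. Read-out is percent parent compound remaining. Human or mouse microsomes per line.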

Mus musculus = experiment: Reduction of cortical abeta40 level in FVB mouse at 3 mg/kg, po after 3 hrs; format: functional; parameters: scale not given: the % may be the effect or the level left
[6] = Metabolic stability in human liver microsomes at 2 uM after 30 mins in presence of 1 mM UDPGA; format: ADME, Microsome; settings: read-out: Stability; summary of the method: as §3
Liver microsomes = experiment: as §1; format: ADME, Microsome; settings: microsomes, 0.5 h, 1 µM; summary of the method: as §2

Row | Structure (SMILES) | remaining at 0.5 h, 1 µM [1] [%] | remaining at 0.5 h, 1 µM [2] [%] | IC50 (Gamma-secretase) [nM] | also measured
1 | O=S(=O)(c1ccc(Cl)cc1)N1Cc2c[nH]nc2-c2ccccc21 | 0 | 2 | 27 | –
2 | O=S(=O)(c1ccc(C(F)(F)F)cn1)N1c2ccc(F)cc2-c2n[nH]cc2[C@H]1C1CC1 | 95 | 83 | 0.67 | Papp A→B at 2 h, 5 µM [3]: 24.9 ×10⁻⁶ cm/s; solubility at 1 h [4]: 95 µM (≈ 41.6 µg/mL); remaining at 0.5 h, 2 µM [5]: 89%; Activity (Mus musculus): 43%; remaining at 0.5 h, 2 µM [6]: 97%
3 | O=S(=O)(c1ccc(C(F)(F)F)cc1)N1c2cc(N3CCOCC3)ccc2-c2n[nH]cc2C1C1CC1 (racemic) | 29 | 17 | 0.58 | –
4 | O=S(=O)(c1ccc(OC(F)F)cc1)N1c2ccc(F)cc2-c2n[nH]cc2C1C1CC1 (racemic) | 68 | 56 | 0.76 | –
5 | O=S(=O)(c1cccs1)N1c2cc(F)c(F)cc2-c2n[nH]cc2C1C1CC1 (racemic) | 1 | 5 | 2.9 | –
6 | O=S(=O)(c1ccc(C(F)(F)F)cc1)N1c2cccnc2-c2n[nH]cc2C1C1CC1 (racemic) | 44 | 25 | 2.1 | –
7 | CC1c2c[nH]nc2-c2ccccc2N1S(=O)(=O)c1ccccn1 (racemic) | 73 | 46 | 290 | –
8 | CC(C)C1c2c[nH]nc2-c2ccccc2N1S(=O)(=O)c1ccc(Cl)cc1 (racemic) | 1 | 2 | 0.28 | –
9 | O=S(=O)(c1ccc(C(F)(F)F)cc1)N1c2ncccc2-c2n[nH]cc2C1C1CC1 (racemic) | 59 | 53 | 1.1 | –
10 | Nc1ccc(S(=O)(=O)N2c3cc(F)c(F)cc3-c3n[nH]cc3C2C2CC2)cc1 (racemic) | 53 | 35 | 85 | –
11 | O=C1OCCN1c1ccc2c(c1)N(S(=O)(=O)c1ccc(C(F)(F)F)cc1)C(C1CC1)c1c[nH]nc1-2 (racemic) | 32 | 13 | 0.26 | –
12 | O=S(=O)(c1ccc(Cl)cc1)N1c2ccccc2-c2n[nH]cc2C1C(F)(F)F (racemic) | 13 | 10 | 0.21 | –
13 | CC1c2c[nH]nc2-c2cc(F)ccc2N1S(=O)(=O)c1ccc(Cl)cc1 (racemic) | 13 | 23 | 1.6 | –
14 | CC1c2c[nH]nc2-c2c(F)cccc2N1S(=O)(=O)c1ccc(Cl)cc1 (racemic) | 3 | 11 | 1.4 | –
15 | O=S(=O)(c1ccc(C(F)(F)F)cc1)N1c2cc(Cl)ccc2-c2n[nH]cc2C1C1CC1 (racemic) | 87 | 85 | 0.44 | –
16 | COc1ccc(S(=O)(=O)N2c3ccccc3-c3n[nH]cc3C2C2CC2)cc1 (racemic) | 3 | 2 | 3.2 | –
17 | N#Cc1ccc(S(=O)(=O)N2c3ccccc3-c3n[nH]cc3C2C2CC2)cc1 (racemic) | 9 | 11 | 0.74 | –
18 | CC1c2c[nH]nc2-c2ccncc2N1S(=O)(=O)c1ccc(Cl)cc1 (racemic) | 6 | 3 | 2.6 | –
19 | CC1c2c[nH]nc2-c2ccccc2N1S(=O)(=O)c1ccc(Cl)cc1 (racemic) | 3 | 16 | 1.2 | –
20 | CCC1c2cn[nH]c2-c2ccccc2N1S(=O)(=O)c1ccc(Cl)cc1 (racemic) | 2 | 7 | 0.36 | –
21 | O=S(=O)(c1ccc(C(F)(F)F)cc1)N1c2cc(-c3cncnc3)ccc2-c2n[nH]cc2C1C1CC1 (racemic) | 27 | 3 | 0.2 | –
22 | O=S(=O)(c1ccc(C(F)(F)F)cc1)N1c2c[n+]([O-])ccc2-c2n[nH]cc2C1C1CC1 (racemic) | 87 | 88 | 2.4 | –
23 | CC1c2c[nH]nc2-c2ccc(F)cc2N1S(=O)(=O)c1ccc(Cl)cc1 (racemic) | 6 | 23 | 2.1 | –

Row | Structure (SMILES) | remaining at 0.5 h, 1 µM [1] [%] | remaining at 0.5 h, 1 µM [2] [%] | IC50 (Gamma-secretase) [nM] | also measured
24 | CC1c2c[nH]nc2-c2ccc(OC(=O)N(C)C)cc2N1S(=O)(=O)c1ccc(Cl)cc1 (racemic) | 0 | 0 | 0.93 | –
25 | N#Cc1ccc2c(c1)N(S(=O)(=O)c1ccc(C(F)(F)F)cc1)C(C1CC1)c1c[nH]nc1-2 (racemic) | 80 | 77 | 0.17 | –
26 | CC1c2c[nH]nc2-c2ccc(OCc3ccccc3)cc2N1S(=O)(=O)c1ccc(Cl)cc1 (racemic) | 0 | 1 | 1.5 | –
27 | Cc1nc2c(s1)N(S(=O)(=O)c1ccc(C(F)(F)F)cc1)C(C1CC1)c1c[nH]nc1-2 (racemic) | 31 | 8 | 24 | –
28 | CC1c2c[nH]nc2-n2ccnc2N1S(=O)(=O)c1ccc(Cl)cc1 (racemic) | 74 | 56 | 27 | –
29 | CC1c2cn[nH]c2-c2ccccc2N1S(=O)(=O)c1cccnc1 (racemic) | – | 3 | 140 | –
30 | CC1c2c[nH]nc2-c2cc(F)ccc2N1S(=O)(=O)c1cn(C)cn1 (racemic) | 76 | 65 | 5500 | –
31 | O=[N+]([O-])c1ccc(S(=O)(=O)N2c3cc(F)c(F)cc3-c3n[nH]cc3C2C2CC2)cc1 (racemic) | – | – | 40 | Stability (Liver microsomes): Not Active; Stability [2]: Not Active
32 | O=S(=O)(c1ccc(F)cc1)N1c2ccccc2-c2n[nH]cc2C1C1CC1 (racemic) | 8 | 11 | 0.42 | –
33 | O=S(=O)(c1ccc(C(F)(F)F)cc1)N1c2cc(-n3ccnc3)ccc2-c2n[nH]cc2C1C1CC1 (racemic) | 59 | 55 | 0.24 | –
34 | CC1c2cn[nH]c2-c2ccc(O)cc2N1S(=O)(=O)c1ccc(Cl)cc1 (racemic) | 50 | 27 | 0.65 | –
35 | CC1c2c[nH]nc2-c2cc(Cl)sc2N1S(=O)(=O)c1ccc(C(F)(F)F)cc1 (racemic) | 3 | 18 | 4.5 | –
36 | O=S(=O)(c1ccc(Cl)cc1)N1c2ccccc2-c2n[nH]cc2C1C1CC1 (racemic) | 4 | 15 | 0.17 | –
37 | O=S(=O)(c1ccc(OC(F)(F)F)cc1)N1c2ccc(F)cc2-c2n[nH]cc2C1C1CC1 (racemic) | 60 | 55 | 0.37 | –
38 | O=S(=O)(c1ccc(Cl)s1)N1c2cc(F)c(F)cc2-c2n[nH]cc2C1C1CC1 (racemic) | 4 | 9 | 0.52 | –
39 | COc1ccc2c(c1)N(S(=O)(=O)c1ccc(Cl)cc1)C(C)c1c[nH]nc1-2 (racemic) | 1 | 1 | 2 | –
40 | COC(=O)c1ccc2c(c1)N(S(=O)(=O)c1ccc(C(F)(F)F)cc1)C(C1CC1)c1c[nH]nc1-2 (racemic) | – | – | 0.26 | Stability (Liver microsomes): Not Active; Stability [2]: Not Active
41 | O=S(=O)(c1ccc(Cl)cn1)N1c2ccc(F)cc2-c2n[nH]cc2C1C1CC1 (racemic) | 62 | 49 | 1.3 | –
42 | O=S(=O)(c1ccc(C(F)(F)F)cc1)N1c2ccccc2-c2n[nH]cc2C1C1CC1 (racemic) | 45 | 49 | 0.31 | –
43 | O=S(=O)(c1ccc(C(F)(F)F)cc1)N1c2cc(-c3cscn3)ccc2-c2n[nH]cc2C1C1CC1 (racemic) | 60 | 32 | 0.41 | –
44 | O=S(=O)(c1ccccc1)N1c2ccccc2-c2n[nH]cc2C1C1CC1 (single isomer, unassigned; enantiomer 1) | – | – | 4.2 | Stability (Liver microsomes): Not Active; Stability [2]: Not Active
45 | O=S(=O)(c1ncc(Cl)s1)N1c2cc(F)c(F)cc2-c2n[nH]cc2C1C1CC1 (single isomer, unassigned; enantiomer 2) | 23 | 4 | 0.46 | –
46 | O=S(=O)(c1ccc(C(F)(F)F)cc1)N1c2cc(I)ccc2-c2n[nH]cc2C1C1CC1 (single isomer, unassigned; enantiomer 3) | 80 | 78 | 0.26 | –
